Source: ChEMBL document CHEMBL5303300, “EUbOPEN Chemogenomics Library - Multiplex” (2023)
“And” between values parts separate entries of the source, which are not always exact repeats. Equal values may be shown once.

Test system: U2OS
Experiment: Multiplex assay against U2OS
Type: toxicity, cell-based
Conditions: human, number of replicates 2
Summary of the method: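 Phenotypes for tubulin, mitochondrial mass and membrane permeability are expressed as per cents of healthy-nucleus cells. Cells were stained live at seeding with Hoechst33342, BioTracker Green Microtubule Cytoskeleton Dye, MitoTracker Red and Annexin V Alexa Fluor 680, then imaged after compound addition on a CQ1 microscope at 37°C and 5% CO2. Machine-learning gating in CellPathfinder separated Hoechst high-intensity objects from normal cells, divided normal cells by nuclear state (healthy, pyknosed, fragmented) and divided pyknosed cells into mitotic or apoptotic.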

[1] = 12 h, 1 µM, compound concentration 1 uM
[2] = 12 h, 10 µM, compound concentration 10 uM
[3] = 24 h, 1 µM, compound concentration 1 uM
[4] = 24 h, 10 µM, compound concentration 10 uM
[5] = 48 h, 1 µM, compound concentration 1 uM
[6] = 48 h, 10 µM, compound concentration 10 uM

## COCCN1CCN(CCn2ccc(Nc3ncc4c(n3)-c3c(nn(C)c3-c3ccccc3)C[C@H]4C)n2)CC1
[1]
  Population Apoptotic (%): 40% and 50%
  Population Healthy Nuclei (%): 84% and 72%
  Population Hoechst High Intensity Objects (%): 0%
  Population Membrane Permeable-Phenotype (%): 1% and 5%
  Population Mitochondria Different-Phenotype (%): 0%
  Population Mitotic Cells (%): 59% and 50%
  Population Normal (%): 100%
  Population Pyknosed Nuclei (%): 11% and 7%
  Population Tubulin-Different-Phenotype (%): 82% and 40%
[2]
  Population Apoptotic (%): 46% and 63%
  Population Fragmented Nuclei (%): 8% and 4%
  Population Healthy Nuclei (%): 61% and 79%
  Population Hoechst High Intensity Objects (%): 0%
  Population Membrane Permeable-Phenotype (%): 6% and 7%
  Population Mitochondria Different-Phenotype (%): 6% and 8%
  Population Mitotic Cells (%): 53% and 36%
  Population Normal (%): 100% and 99%
  Population Pyknosed Nuclei (%): 30% and 16%
  Population Tubulin-Different-Phenotype (%): 20% and 35%
[3]
  Population Apoptotic (%): 58% and 83%
  Population Fragmented Nuclei (%): 2% and 10%
  Population Healthy Nuclei (%): 86% and 81%
  Population Hoechst High Intensity Objects (%): 0%
  Population Membrane Permeable-Phenotype (%): 0% and 7%
  Population Mitochondria Different-Phenotype (%): 0% and 1%
  Population Mitotic Cells (%): 41% and 16%
  Population Normal (%): 100%
  Population Pyknosed Nuclei (%): 11% and 8%
  Population Tubulin-Different-Phenotype (%): 83% and 47%
[4]
  Population Apoptotic (%): 86% and 70%
  Population Fragmented Nuclei (%): 12% and 4%
  Population Healthy Nuclei (%): 63% and 78%
  Population Hoechst High Intensity Objects (%): 0%
  Population Membrane Permeable-Phenotype (%): 5% and 4%
  Population Mitochondria Different-Phenotype (%): 5% and 12%
  Population Mitotic Cells (%): 13% and 29%
  Population Normal (%): 100%
  Population Pyknosed Nuclei (%): 23% and 16%
  Population Tubulin-Different-Phenotype (%): 40% and 37%
[5]
  Population Apoptotic (%): 58% and 45%
  Population Fragmented Nuclei (%): 10% and 1%
  Population Healthy Nuclei (%): 68% and 89%
  Population Hoechst High Intensity Objects (%): 0%
  Population Membrane Permeable-Phenotype (%): 9% and 1%
  Population Mitochondria Different-Phenotype (%): 0%
  Population Mitotic Cells (%): 41% and 54%
  Population Normal (%): 100%
  Population Pyknosed Nuclei (%): 21% and 8%
  Population Tubulin-Different-Phenotype (%): 54% and 80%
[6]
  Population Apoptotic (%): 88% and 91%
  Population Fragmented Nuclei (%): 12% and 6%
  Population Healthy Nuclei (%): 70% and 78%
  Population Hoechst High Intensity Objects (%): 0%
  Population Membrane Permeable-Phenotype (%): 10%
  Population Mitochondria Different-Phenotype (%): 2% and 9%
  Population Mitotic Cells (%): 11% and 8%
  Population Normal (%): 100% and 99%
  Population Pyknosed Nuclei (%): 16% and 14%
  Population Tubulin-Different-Phenotype (%): 38% and 34%

## OC(c1ccc(-c2ccc(CN3CCN(Cc4ccncc4)CC3)cc2)c(F)c1)(C(F)(F)F)C(F)(F)F
[1]
  Population Hoechst High Intensity Objects (%): 0%
  Population Mitochondria Different-Phenotype (%): 0% and 1%
  Population Normal (%): 100%
  Population Pyknosed Nuclei (%): 14% and 9%
  Population Tubulin-Different-Phenotype (%): 100% and 87%
[2]
  Population Apoptotic (%): 50% and 40%
  Population Healthy Nuclei (%): 80% and 50%
  Population Hoechst High Intensity Objects (%): 0%
  Population Mitochondria Different-Phenotype (%): 3% and 0%
  Population Mitotic Cells (%): 50% and 60%
  Population Normal (%): 100%
  Population Pyknosed Nuclei (%): 15% and 17%
[3]
  Population Hoechst High Intensity Objects (%): 0%
  Population Membrane Permeable-Phenotype (%): 0%
  Population Mitochondria Different-Phenotype (%): 0%
  Population Mitotic Cells (%): 100% and 42%
  Population Normal (%): 100% and 99%
  Population Pyknosed Nuclei (%): 20% and 9%
[4]
  Population Apoptotic (%): 53% and 57%
  Population Healthy Nuclei (%): 79% and 54%
  Population Hoechst High Intensity Objects (%): 0%
  Population Mitochondria Different-Phenotype (%): 2% and 0%
  Population Mitotic Cells (%): 46% and 42%
  Population Normal (%): 99% and 100%
  Population Pyknosed Nuclei (%): 14% and 18%
  Population Tubulin-Different-Phenotype (%): 50% and 25%
[5]
  Population Hoechst High Intensity Objects (%): 0%
  Population Membrane Permeable-Phenotype (%): 0% and 1%
  Population Mitochondria Different-Phenotype (%): 0%
  Population Normal (%): 100%
  Population Pyknosed Nuclei (%): 0% and 5%
[6]
  Population Apoptotic (%): 54% and 58%
  Population Healthy Nuclei (%): 84% and 56%
  Population Hoechst High Intensity Objects (%): 0% and 1%
  Population Membrane Permeable-Phenotype (%): 3% and 10%
  Population Mitochondria Different-Phenotype (%): 2% and 3%
  Population Mitotic Cells (%): 45% and 41%
  Population Normal (%): 100% and 98%
  Population Pyknosed Nuclei (%): 11% and 23%
